Data: ChEMBL document CHEMBL4842318, “A γ-lactam siderophore antibiotic effective against multidrug-resistant Pseudomonas aeruginosa, Klebsiella pneumoniae, and Acinetobacter spp” (Eur J Med Chem, 2021)

What was measured:
[1] = tested on: Acinetobacter baumannii; test: Antibacterial activity against carbapenem susceptible Acinetobacter baumannii isolate PR-340 assessed as inhibition of bacterial growth in presence of 20 ug/ml sulbactam by microdilution method
[2] = tested on: Acinetobacter baumannii; test: Antibacterial activity against carbapenem resistant Acinetobacter baumannii isolate PR-401 assessed as inhibition of bacterial growth at 1:1 compound to sulbactam concentration by microdilution method; type: functional
Method in brief: (§1)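 Iron-depleted (Chelex-treated) cation-adjusted Mueller-Hinton broth microdilution; inoculum 6 × 10^4 cfu/mL. Test agent and sulbactam mixed 1:1 by mass and serially 2-fold diluted together. MIC in μg/mL.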

[3] = biological target: T1, CYP2C8 (Homo sapiens, UniProt P10632); test: Inhibition of CYP2C8 (unknown origin) at 100 uM; type: ADME
T1 sequence (P10632 whole entry): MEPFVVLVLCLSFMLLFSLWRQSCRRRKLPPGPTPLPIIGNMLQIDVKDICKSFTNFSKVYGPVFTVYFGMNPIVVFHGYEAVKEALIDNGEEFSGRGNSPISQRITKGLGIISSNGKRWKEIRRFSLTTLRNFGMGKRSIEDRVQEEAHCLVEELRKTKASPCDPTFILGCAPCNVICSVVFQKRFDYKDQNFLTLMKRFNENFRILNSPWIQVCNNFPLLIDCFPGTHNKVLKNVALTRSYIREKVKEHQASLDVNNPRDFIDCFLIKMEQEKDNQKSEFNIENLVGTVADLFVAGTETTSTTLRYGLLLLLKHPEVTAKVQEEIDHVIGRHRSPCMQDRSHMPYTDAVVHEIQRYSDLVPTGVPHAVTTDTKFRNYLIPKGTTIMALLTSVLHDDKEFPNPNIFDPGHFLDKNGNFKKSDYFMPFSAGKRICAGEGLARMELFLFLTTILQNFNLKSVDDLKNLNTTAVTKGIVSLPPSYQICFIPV

[4] = tested on: Acinetobacter baumannii; test: Antibacterial activity against carbapenem resistant Acinetobacter baumannii isolate PR-345 assessed as inhibition of bacterial growth at 1:1 compound to sulbactam concentration by microdilution method; type: functional
Method in brief: as §1

[5] = Plasma concentration in SC dosed CD-1 mouse treated four times at 6 hrs interval measured after 6 hrs; type: ADME, organism-based
Method in brief: (§2)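 CD-1 mice dosed SC at 50 mg/kg. Plasma sampled at 0.167 to 24 h, three individual mice per time point, reported as mean and SD in ng/mL.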

[6] = tested on: Acinetobacter baumannii; test: Antibacterial activity against carbapenem resistant Acinetobacter baumannii isolate PR-325 assessed as inhibition of bacterial growth at 1:1 compound to sulbactam concentration by microdilution method; type: functional
Method in brief: as §1

[7] = tested on: Acinetobacter baumannii; test: Antibacterial activity against carbapenem resistant Acinetobacter baumannii isolate PR-459 assessed as bacterial growth inhibition by microdilution method; type: functional
Method in brief: (§3)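 Broth microdilution in Chelex-treated, iron-depleted cation-adjusted Mueller-Hinton broth, following the protocol used for siderophore-containing antibiotics; inoculum lowered to 6 × 10^4 cfu/mL; MIC read as growth inhibition, in μg/mL.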

[8] = tested on: Pseudomonas aeruginosa; test: Antibacterial activity against wild type Pseudomonas aeruginosa isolate PR-699 assessed as inhibition of bacterial growth by microdilution method; type: functional
Method in brief: (§4)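 Broth microdilution MIC in iron-depleted (Chelex resin-treated) cation-adjusted Mueller-Hinton broth, following the protocol used for siderophore-containing antibiotics. Inoculum was lowered to 6 × 10^4 cfu/mL.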

[9] = Metabolic stability in human microsomes assessed as half life; type: ADME, Microsome
[10] = biological target: COX-1 (Homo sapiens, UniProt P23219); test: Inhibition of COX-1 (unknown origin) at 30 uM
[11] = tested on: Pseudomonas aeruginosa; test: Antibacterial activity against wild type Pseudomonas aeruginosa isolate PR-604 assessed as inhibition of bacterial growth by microdilution method; type: functional
Method in brief: as §4

[12] = Substrate activity at NDM1 (unknown origin) assessed as Kcat by measuring hydrolysis by spectrophotometry; type: ADME
Method in brief: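 Substrate hydrolysis (600 μM start) followed at 336 nm (Δε336 = −4362 M−1 cm−1, 0.2 cm cuvette) to completion; velocities over 10 s intervals along progress curve; Km, Vmax from double reciprocal plot, kcat = Vmax/[E].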

[13] = biological target: Penicillin-binding protein 3 (Pseudomonas aeruginosa, UniProt Q51504); test: Inhibition of Pseudomonas aeruginosa PBP3 assessed as reduction in fluorescence intensity using Bocillin-protein as fluorescent substrate preincubated for 20 mins measured after 20 mins by SDS PAGE analysis
Method in brief: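 Purified soluble P. aeruginosa PBP3 at 1.6 μM in 10 mM PBS, pH 7.4. Preincubated with increasing compound concentrations for 20 min at 37 °C, then 50 μM Bocillin added for a further 20 min. Stopped with SDS loading dye and 2 min boiling, then run on SDS-PAGE and imaged at 365 nm. IC50 taken as the concentration halving Bocillin-labelled band fluorescence.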

[14] = tested on: Acinetobacter baumannii; test: Antibacterial activity against carbapenem resistant Acinetobacter baumannii isolate PR-482 assessed as bacterial growth inhibition by microdilution method; type: functional
Method in brief: as §3

[15] = Antibacterial activity against carbapenem susceptible Acinetobacter nosocomialis isolate PR-412 assessed as inhibition of bacterial growth in presence of 20 ug/ml sulbactam by microdilution method; type: functional; conditions: dose 20 µg/ml
Method in brief: (§5)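 MIC by broth microdilution using iron-depleted (Chelex-treated) cation-adjusted Mueller-Hinton broth and 6 × 10^4 cfu/mL inoculum. Compound serially diluted with sulbactam held constant at 20 μg/mL.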

[16] = tested on: Acinetobacter baumannii; test: Antibacterial activity against carbapenem resistant Acinetobacter baumannii isolate PR-482 assessed as inhibition of bacterial growth at 1:1 compound to sulbactam concentration by microdilution method; type: functional
Method in brief: as §1

[17] = tested on: Acinetobacter baumannii; test: Antibacterial activity against carbapenem susceptible Acinetobacter baumannii isolate PR-464 assessed as inhibition of bacterial growth at 1:1 compound to sulbactam concentration by microdilution method; type: functional
Method in brief: (§6)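 Broth microdilution MIC in Chelex-treated, iron-depleted cation-adjusted Mueller-Hinton broth, inoculum 6 × 10^4 cfu/mL. Compound and sulbactam combined 1:1 by mass in a 2-fold dilution series.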

[18] = tested on: Acinetobacter baumannii; test: Antibacterial activity against carbapenem resistant Acinetobacter baumannii isolate PR-423 assessed as inhibition of bacterial growth at 1:1 compound to sulbactam concentration by microdilution method; type: functional
Method in brief: as §1

[19] = Plasma concentration in SC dosed CD-1 mouse treated four times at 6 hrs interval measured after 0.5 hrs; type: ADME, organism-based
Method in brief: as §2

[20] = Antibacterial activity against carbapenem susceptible Acinetobacter nosocomialis isolate PR-365 assessed as inhibition of bacterial growth at 1:1 compound to sulbactam concentration by microdilution method; type: functional
Method in brief: as §6

[21] = tested on: Acinetobacter baumannii; test: Antibacterial activity against carbapenem susceptible Acinetobacter baumannii isolate PR-478 assessed as inhibition of bacterial growth in presence of 20 ug/ml sulbactam by microdilution method; type: functional; conditions: dose 20 µg/ml
Method in brief: as §5

[22] = Plasma concentration in SC dosed CD-1 mouse treated four times at 6 hrs interval measured after 24 hrs; type: ADME, organism-based
Method in brief: as §2

[23] = tested on: Pseudomonas aeruginosa; test: Antibacterial activity against wild type Pseudomonas aeruginosa isolate PR-672 assessed as inhibition of bacterial growth by microdilution method; type: functional
Method in brief: as §4

[24] = Plasma concentration in SC dosed CD-1 mouse treated four times at 6 hrs interval measured after 1 hrs; type: ADME, organism-based
Method in brief: as §2

[25] = Antibacterial activity against carbapenem susceptible Acinetobacter nosocomialis isolate PR-365 assessed as bacterial growth inhibition by microdilution method; type: functional
Method in brief: as §4

[26] = tested on: Hepatocyte; test: Cytotoxicity against human hepatocytes at 100 uM; type: cell-based
[27] = tested on: Acinetobacter baumannii; test: Antibacterial activity against carbapenem resistant Acinetobacter baumannii isolate PR-325 assessed as bacterial growth inhibition by microdilution method; type: functional
Method in brief: as §3

Sequence of COX-1 (P23219 whole entry): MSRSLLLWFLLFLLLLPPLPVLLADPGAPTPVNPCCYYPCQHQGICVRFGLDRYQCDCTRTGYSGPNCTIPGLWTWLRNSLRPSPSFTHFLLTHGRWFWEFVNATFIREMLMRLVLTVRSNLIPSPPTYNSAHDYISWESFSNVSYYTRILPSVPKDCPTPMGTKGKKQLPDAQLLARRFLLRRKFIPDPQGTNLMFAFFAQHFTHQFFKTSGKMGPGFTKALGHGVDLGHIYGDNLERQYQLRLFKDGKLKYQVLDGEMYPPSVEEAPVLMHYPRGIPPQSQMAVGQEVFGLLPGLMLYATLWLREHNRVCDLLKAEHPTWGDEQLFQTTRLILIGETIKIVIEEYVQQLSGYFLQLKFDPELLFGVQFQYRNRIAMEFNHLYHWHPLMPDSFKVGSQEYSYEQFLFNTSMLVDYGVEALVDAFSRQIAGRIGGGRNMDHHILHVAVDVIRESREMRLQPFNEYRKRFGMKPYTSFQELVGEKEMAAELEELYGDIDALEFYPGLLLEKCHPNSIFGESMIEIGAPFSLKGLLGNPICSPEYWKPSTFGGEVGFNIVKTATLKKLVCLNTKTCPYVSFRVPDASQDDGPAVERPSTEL
Sequence of Penicillin-binding protein 3 (Q51504 whole entry): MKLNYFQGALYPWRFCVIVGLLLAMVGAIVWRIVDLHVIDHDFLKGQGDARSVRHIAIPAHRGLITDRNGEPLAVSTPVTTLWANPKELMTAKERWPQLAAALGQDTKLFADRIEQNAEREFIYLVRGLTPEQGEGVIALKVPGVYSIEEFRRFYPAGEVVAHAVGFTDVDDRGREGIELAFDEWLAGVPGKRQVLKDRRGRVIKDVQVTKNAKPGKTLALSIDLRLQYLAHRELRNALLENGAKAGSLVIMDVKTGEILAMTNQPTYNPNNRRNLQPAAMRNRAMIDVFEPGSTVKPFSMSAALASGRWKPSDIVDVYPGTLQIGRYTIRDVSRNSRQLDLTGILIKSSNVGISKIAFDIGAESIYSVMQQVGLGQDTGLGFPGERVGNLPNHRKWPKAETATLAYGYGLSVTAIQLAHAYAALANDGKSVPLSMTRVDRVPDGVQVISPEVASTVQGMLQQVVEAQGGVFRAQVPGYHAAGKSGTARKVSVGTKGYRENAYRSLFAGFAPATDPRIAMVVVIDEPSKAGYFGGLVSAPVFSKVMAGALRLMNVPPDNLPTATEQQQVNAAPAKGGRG

CC(C)(O/N=C(\C(=O)N[C@H]1CN2CC(C(=O)NCCN3C(=O)c4cc(O)c(O)cc4C3=O)=C(C(=O)O)N2C1=O)c1nc(N)sc1Cl)C(=O)O
MIC [1]: ≤ 0.25 µg/mL | MIC [2]: 8 µg/mL | inhibition at 100 µM [3]: 50% | MIC [4]: 16 µg/mL | concentration at 6 h [5]: 1320 ng/mL | MIC [6]: > 16 µg/mL | MIC [7]: 16 µg/mL | MIC [8]: > 16 µg/mL | t1/2 [9]: > 1 h | inhibition at 30 µM [10]: > 50% | MIC [11]: ≤ 0.25 µg/mL | Kcat [12]: 35 s⁻¹ | IC50 [13]: 5 µM | MIC [14]: > 16 µg/mL | MIC [15]: ≤ 0.25 µg/mL | MIC [16]: > 16 µg/mL | MIC [17]: ≤ 0.25 µg/mL | MIC [18]: 8 µg/mL | concentration at 0.5 h [19]: 16200 ng/mL | MIC [20]: ≤ 0.25 µg/mL | MIC [21]: ≤ 0.25 µg/mL | concentration at 24 h [22]: 601 ng/mL | MIC [23]: ≤ 0.25 µg/mL | concentration at 1 h [24]: 3280 ng/mL | MIC [25]: > 16 µg/mL | Activity [26]: Non-Toxic | MIC [27]: > 16 µg/mL
